Measurements reported in ChEMBL document CHEMBL1828552, “Synthesis and studies of novel 2-(4-cyano-3-trifluoromethylphenyl amino)-4-(quinoline-4-yloxy)-6-(piperazinyl/piperidinyl)-s-triazines as potential antimicrobial, antimycobacterial and anticancer agents” (2011).
Values after ≈ are worked out from the molar mass of the structure shown.

What follows are compounds tested on Proteus vulgaris (assay: Antibacterial activity against 10^5 CFU/mL Proteus vulgaris MTCC 1771 after 24 hrs by agar streak dilution method). Conditions: MTCC 1771, 24 h.
Format: functional
Summary of the method: (§1)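 Agar streak dilution. Stock 100 µg/mL in DMSO; graded amounts were mixed into molten nutrient agar and poured at 4–5 mm depth. Plates carried serial dilutions over […]. About 10⁵ CFU/mL of each bacterium was applied, and plates were incubated at 37 ± 1 °C for 24 h. MIC was read from the dilution series.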
`N#Cc1ccc(Nc2nc(Oc3ccnc4ccccc34)nc(N3CCCCC3)n2)cc1C(F)(F)F` was tested, and the MIC was 100 µg/mL (≈ 203 µM).

The compounds below were run on Candida albicans (assay: Antifungal activity against 10^5 CFU/mL Candida albicans MTCC 183 after 48 hrs by disc diffusion technique). Conditions: not given.
Format: functional
`N#Cc1ccc(Nc2nc(Oc3ccnc4ccccc34)nc(N3CCCCC3)n2)cc1C(F)(F)F` was tested, and the “inhibition zone (IZ)” value was 12 mm.

Each compound was assayed on Escherichia coli (assay: Antibacterial activity against 10^5 CFU/mL Escherichia coli MTCC 739 after 24 hrs by agar streak dilution method). Conditions: MTCC 739, 24 h.
Format: functional
Summary of the method: as §1
`N#Cc1ccc(Nc2nc(Oc3ccnc4ccccc34)nc(N3CCCCC3)n2)cc1C(F)(F)F` gave an MIC of 100 µg/mL (≈ 203 µM).

The compounds below were run on Pseudomonas aeruginosa (assay: Antibacterial activity against 10^5 CFU/mL Pseudomonas aeruginosa MTCC 741 after 24 hrs by agar streak dilution method). Conditions: MTCC 741, 24 h.
Format: functional
Summary of the method: as §1
Work on `N#Cc1ccc(Nc2nc(Oc3ccnc4ccccc34)nc(N3CCCCC3)n2)cc1C(F)(F)F` yielded an MIC of 100 µg/mL (≈ 203 µM).

Each compound was assayed on Bacillus cereus (assay: Antibacterial activity against 10^5 CFU/mL Bacillus cereus MTCC 619 after 24 hrs by disc diffusion technique). Conditions: not given.
Format: functional
Summary of the method: (§2)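 Disc diffusion on Mueller–Hinton agar poured 5 mm deep. The surface was swabbed with a 10⁵ CFU/mL […] suspension. Filter-paper discs 6.25 mm in diameter were soaked in compound in DMSO and placed on the agar. Plates were incubated 24 h at 37 ± 1 °C, and the inhibition zone was measured in mm. A DMSO disc served as blank.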
For `N#Cc1ccc(Nc2nc(Oc3ccnc4ccccc34)nc(N3CCCCC3)n2)cc1C(F)(F)F`, the “inhibition zone (IZ)” value was 14 mm.

The compounds below were run on Bacillus cereus (assay: Antibacterial activity against 10^5 CFU/mL Bacillus cereus MTCC 619 after 24 hrs by agar streak dilution method). Conditions: MTCC 619, 24 h.
Format: functional
Summary of the method: as §1
With `N#Cc1ccc(Nc2nc(Oc3ccnc4ccccc34)nc(N3CCCCC3)n2)cc1C(F)(F)F` the MIC was 100 µg/mL (≈ 203 µM).

These compounds were tested on Aspergillus fumigatus (assay: Antifungal activity against 10^5 CFU/mL Aspergillus fumigatus MTCC 343 after 48 hrs by agar streak dilution method). Conditions: MTCC 343, 48 h.
Format: functional
Summary of the method: (§3)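 Agar streak dilution for fungi. Stock 100 µg/mL in DMSO; graded amounts were mixed into molten Sabouraud dextrose agar and poured at 4–5 mm depth. Serial dilutions ran over […]. About 10⁵ CFU/mL inoculum was applied, with incubation at 37 ± 1 °C for 48 h. MIC was read from the dilution series.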
`N#Cc1ccc(Nc2nc(Oc3ccnc4ccccc34)nc(N3CCCCC3)n2)cc1C(F)(F)F` gave an MIC of 100 µg/mL (≈ 203 µM).

The compounds below were run on Shigella flexneri (assay: Antibacterial activity against 10^5 CFU/mL Shigella flexneri MTCC 1457 after 24 hrs by disc diffusion technique). Conditions: not given.
Format: functional
Summary of the method: as §2
`N#Cc1ccc(Nc2nc(Oc3ccnc4ccccc34)nc(N3CCCCC3)n2)cc1C(F)(F)F` was tested, and the “inhibition zone (IZ)” value was under 10 mm.

These compounds were tested on Aspergillus fumigatus (assay: Antifungal activity against 10^5 CFU/mL Aspergillus fumigatus MTCC 343 after 48 hrs by disc diffusion technique). Conditions: not given.
Format: functional
In the case of `N#Cc1ccc(Nc2nc(Oc3ccnc4ccccc34)nc(N3CCCCC3)n2)cc1C(F)(F)F`, the “inhibition zone (IZ)” value was under 10 mm.

The compounds below were run on Klebsiella pneumoniae (assay: Antibacterial activity against 10^5 CFU/mL Klebsiella pneumoniae MTCC 109 after 24 hrs by agar streak dilution method). Conditions: MTCC 109, 24 h.
Format: functional
Summary of the method: as §1
In the case of `N#Cc1ccc(Nc2nc(Oc3ccnc4ccccc34)nc(N3CCCCC3)n2)cc1C(F)(F)F`, the MIC was 100 µg/mL (≈ 203 µM).

The compounds below were run on Pseudomonas aeruginosa (assay: Antibacterial activity against 10^5 CFU/mL Pseudomonas aeruginosa MTCC 741 after 24 hrs by disc diffusion technique). Conditions: not given.
Format: functional
Summary of the method: as §2
`N#Cc1ccc(Nc2nc(Oc3ccnc4ccccc34)nc(N3CCCCC3)n2)cc1C(F)(F)F` was tested, and the “inhibition zone (IZ)” value was under 10 mm.

Each compound was assayed on DU-145 (assay: Cytotoxicity against […] human DU145 cells after 48 hrs by SRB assay). Conditions: DU-145, 48 h.
Format: functional
Summary of the method: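 SRB assay in DU-145 cells grown in RPMI 1640 with 10% FBS and 2 mM L-glutamine. Cells were plated and held 24 h before addition of four 10-fold concentrations. After 48 h, cells were TCA-fixed, stained with 0.4% SRB and read at 540 nm. GI50, TGI and LC50 were derived against time-zero and control wells; each value is the mean of three experiments.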
In the case of `N#Cc1ccc(Nc2nc(Oc3ccnc4ccccc34)nc(N3CCCCC3)n2)cc1C(F)(F)F`, the GI50 was 94.9 µM, the LC50 (concentration giving 50% net cell kill relative to time zero) was over 100 µM and the TGI was over 100 µM.

The compounds below were run on Staphylococcus aureus (assay: Antibacterial activity against 10^5 CFU/mL Staphylococcus aureus MTCC 96 after 24 hrs by disc diffusion technique). Conditions: not given.
Format: functional
Summary of the method: as §2
For `N#Cc1ccc(Nc2nc(Oc3ccnc4ccccc34)nc(N3CCCCC3)n2)cc1C(F)(F)F`, the “inhibition zone (IZ)” value was 11 mm.

These compounds were tested on Salmonella typhi (assay: Antibacterial activity against 10^5 CFU/mL Salmonella typhi MTCC 733 after 24 hrs by agar streak dilution method). Conditions: Salmonella enterica, MTCC 733, 24 h.
Format: functional, Salmonella enterica subsp. enterica serovar Typhi
`N#Cc1ccc(Nc2nc(Oc3ccnc4ccccc34)nc(N3CCCCC3)n2)cc1C(F)(F)F` showed an MIC of 100 µg/mL (≈ 203 µM).

Each compound was assayed on Aspergillus clavatus (assay: Antifungal activity against 10^5 CFU/mL Aspergillus clavatus MTCC 1323 after 48 hrs by agar streak dilution method). Conditions: MTCC 1323, 48 h.
Format: functional
Summary of the method: as §3
Compound `N#Cc1ccc(Nc2nc(Oc3ccnc4ccccc34)nc(N3CCCCC3)n2)cc1C(F)(F)F` has an MIC of 100 µg/mL (≈ 203 µM).

What follows are compounds tested on Aspergillus niger (assay: Antifungal activity against 10^5 CFU/mL Aspergillus niger MTCC 282 after 48 hrs by agar streak dilution method). Conditions: MTCC 282, 48 h.
Format: functional
Summary of the method: as §3
For `N#Cc1ccc(Nc2nc(Oc3ccnc4ccccc34)nc(N3CCCCC3)n2)cc1C(F)(F)F`, the MIC was 100 µg/mL (≈ 203 µM).

These compounds were tested on Aspergillus clavatus (assay: Antifungal activity against 10^5 CFU/mL Aspergillus clavatus MTCC 1323 after 48 hrs by disc diffusion technique). Conditions: not given.
Format: functional
`N#Cc1ccc(Nc2nc(Oc3ccnc4ccccc34)nc(N3CCCCC3)n2)cc1C(F)(F)F` was tested, and the “inhibition zone (IZ)” value was 14 mm.

The compounds below were run on Salmonella typhi (assay: Antibacterial activity against 10^5 CFU/mL Salmonella typhi MTCC 733 after 24 hrs by disc diffusion technique). Conditions: not given.
Format: functional, Salmonella enterica subsp. enterica serovar Typhi
Summary of the method: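 Disc diffusion. Mueller-Hinton agar autoclaved 120 °C 30 min, poured 5 mm deep. Surface swabbed with 10⁵ CFU/mL suspension […]. 6.25 mm filter-paper discs soaked in compound in DMSO; DMSO-only disc as blank. Incubated 37 ± 1 °C, 24 h for bacteria or 48 h for fungi. Ciprofloxacin and ketoconazole discs as reference drugs. Inhibition zone measured in mm.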
In the case of `N#Cc1ccc(Nc2nc(Oc3ccnc4ccccc34)nc(N3CCCCC3)n2)cc1C(F)(F)F`, the “inhibition zone (IZ)” value was 12 mm.

What follows are compounds tested on Klebsiella pneumoniae (assay: Antibacterial activity against 10^5 CFU/mL Klebsiella pneumoniae MTCC 109 after 24 hrs by disc diffusion technique). Conditions: not given.
Format: functional
Summary of the method: as §2
With `N#Cc1ccc(Nc2nc(Oc3ccnc4ccccc34)nc(N3CCCCC3)n2)cc1C(F)(F)F` the “inhibition zone (IZ)” value was 15 mm.

The compounds below were run on Aspergillus niger (assay: Antifungal activity against 10^5 CFU/mL Aspergillus niger MTCC 282 after 48 hrs by disc diffusion technique). Conditions: not given.
Format: functional
In the case of `N#Cc1ccc(Nc2nc(Oc3ccnc4ccccc34)nc(N3CCCCC3)n2)cc1C(F)(F)F`, the “inhibition zone (IZ)” value was 12 mm.

What follows are compounds tested on Candida albicans (assay: Antifungal activity against 10^5 CFU/mL Candida albicans MTCC 183 after 48 hrs by agar streak dilution method). Conditions: MTCC 183, 48 h.
Format: functional
Summary of the method: as §3
`N#Cc1ccc(Nc2nc(Oc3ccnc4ccccc34)nc(N3CCCCC3)n2)cc1C(F)(F)F` showed an MIC of 100 µg/mL (≈ 203 µM).

Each compound was assayed on Shigella flexneri (assay: Antibacterial activity against 10^5 CFU/mL Shigella flexneri MTCC 1457 after 24 hrs by agar streak dilution method). Conditions: MTCC 1457, 24 h.
Format: functional
Summary of the method: as §1
`N#Cc1ccc(Nc2nc(Oc3ccnc4ccccc34)nc(N3CCCCC3)n2)cc1C(F)(F)F` showed an MIC of 100 µg/mL (≈ 203 µM).

What follows are compounds tested on Escherichia coli (assay: Antibacterial activity against 10^5 CFU/mL Escherichia coli MTCC 739 after 24 hrs by disc diffusion technique). Conditions: not given.
Format: functional
Summary of the method: as §2
`N#Cc1ccc(Nc2nc(Oc3ccnc4ccccc34)nc(N3CCCCC3)n2)cc1C(F)(F)F` was tested, and the “inhibition zone (IZ)” value was under 10 mm.

What follows are compounds tested on Staphylococcus aureus (assay: Antibacterial activity against 10^5 CFU/mL Staphylococcus aureus MTCC 96 after 24 hrs by agar streak dilution method). Conditions: MTCC 96, 24 h.
Format: functional
Summary of the method: as §1
`N#Cc1ccc(Nc2nc(Oc3ccnc4ccccc34)nc(N3CCCCC3)n2)cc1C(F)(F)F` gave an MIC of 100 µg/mL (≈ 203 µM).

Each compound was assayed on Proteus vulgaris (assay: Antibacterial activity against 10^5 CFU/mL Proteus vulgaris MTCC 1771 after 24 hrs by disc diffusion technique). Conditions: not given.
Format: functional
Summary of the method: as §2
With `N#Cc1ccc(Nc2nc(Oc3ccnc4ccccc34)nc(N3CCCCC3)n2)cc1C(F)(F)F` the “inhibition zone (IZ)” value was 14 mm.
